# Laboratory results taken from ChEMBL document CHEMBL1158180, “Synthesis and antimicrobial activity of some new heterocycles incorporating antipyrine moiety” (2008).
# What was measured:
# Conditions in all cases: read-out: IZ
# [1] = test system: Botrytis fabae; assay: Antimicrobial activity Botrytis fabae at 25 ug/mL after 72 hrs by agar diffusion technique
# [2] = test system: Fusarium oxysporum; assay: Antimicrobial activity Fusarium oxysporum at 25 ug/mL after 72 hrs by agar diffusion technique
# [3] = test system: Bacillus thuringiensis; assay: Antimicrobial activity Bacillus thuringiensis at 25 ug/mL after 24 hrs by agar diffusion technique; format: functional
# [4] = test system: Klebsiella pneumoniae; assay: Antimicrobial activity Klebsiella pneumoniae at 25 ug/mL after 24 hrs by agar diffusion technique; format: functional
# [5] = test system: Klebsiella pneumoniae; assay: Antimicrobial activity Klebsiella pneumoniae at 0.15 mg/mL after 24 hrs by agar diffusion technique; format: functional
# Method in brief: (§1)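 Agar diffusion on nutrient agar. Test solutions were 0.15 mg/mL in DMSO, and DMSO alone was the blank. Plates were seeded with the bacterial culture and incubated 24 h at 30 °C. The read-out was the diameter of the inhibition zone in mm.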
# [6] = test system: Bacillus thuringiensis; assay: Antimicrobial activity Bacillus thuringiensis at 0.15 mg/mL after 24 hrs by agar diffusion technique; format: functional
# Method in brief: as §1
# [7] = test system: Botrytis fabae; assay: Antimicrobial activity Botrytis fabae at 0.15 mg/mL after 72 hrs by agar diffusion technique
# [8] = test system: Fusarium oxysporum; assay: Antimicrobial activity Fusarium oxysporum at 0.15 mg/mL after 72 hrs by agar diffusion technique
Structure (SMILES),zone of inhibition at 25 µg/mL [1],zone of inhibition at 25 µg/mL [2],zone of inhibition at 25 µg/mL [3],zone of inhibition at 25 µg/mL [4],zone of inhibition at 150 µg/mL [5],zone of inhibition at 150 µg/mL [6],zone of inhibition at 150 µg/mL [7],zone of inhibition at 150 µg/mL [8]
OC(Cn1cncn1)(Cn1cncn1)c1ccc(F)cc1F [FLUCONAZOLE],22 mm,16 mm,–,–,–,–,–,–
O=C(N[C@H](CO)[C@H](O)c1ccc([N+](=O)[O-])cc1)C(Cl)Cl [CHLORAMPHENICOL],16 mm,15 mm,23 mm,20 mm,–,–,–,–
Cc1cc(O)n2nc(Nc3ccccc3)c(C(=O)Nc3c(C)n(C)n(-c4ccccc4)c3=O)c2n1,–,–,–,–,24 mm,20 mm,27 mm,25 mm
Cc1c(-n2nnc3[nH]nc(Nc4ccccc4)c3c2=O)c(=O)n(-c2ccccc2)n1C,–,–,–,–,22 mm,22 mm,26 mm,22 mm
Cc1c(NC(=O)CC#N)c(=O)n(-c2ccccc2)n1C,–,–,–,–,13 mm,12 mm,10 mm,12 mm
Cc1c(-n2cnc3[nH]nc(Nc4ccccc4)c3c2=O)c(=O)n(-c2ccccc2)n1C,–,–,–,–,29 mm,28 mm,27 mm,25 mm
Cc1cc(C)n(-c2c(C)n(C)n(-c3ccccc3)c2=O)c(=O)c1C#N,–,–,–,–,13 mm,10 mm,12 mm,12 mm
CC1(C)S[C@@H]2[C@H](NC(=O)[C@H](N)c3ccccc3)C(=O)N2[C@H]1C(=O)O [AMPICILLIN],17 mm,15 mm,18 mm,19 mm,–,–,–,–
Cc1c(NC(=O)c2cc3ccccc3oc2=N)c(=O)n(-c2ccccc2)n1C,–,–,–,–,22 mm,24 mm,18 mm,18 mm
Cc1cc(C)c2c(n1)[nH]n1c(=N)c(C(=O)Nc3c(C)n(C)n(-c4ccccc4)c3=O)nnc21,–,–,–,–,14 mm,13 mm,13 mm,14 mm
Cc1cc(C)c2c(N/N=C(\C#N)C(=O)Nc3c(C)n(C)n(-c4ccccc4)c3=O)n[nH]c2n1,–,–,–,–,19 mm,16 mm,16 mm,16 mm
Cc1c(NC(=O)c2c(Nc3ccccc3)n[nH]c2N)c(=O)n(-c2ccccc2)n1C,–,–,–,–,12 mm,15 mm,16 mm,12 mm
Cc1c(NC(=O)c2c(Nc3ccccc3)n[nH]c2/N=C\N(C)C)c(=O)n(-c2ccccc2)n1C,–,–,–,–,24 mm,27 mm,25 mm,21 mm
Cc1cc(C)n2nc(Nc3ccccc3)c(C(=O)Nc3c(C)n(C)n(-c4ccccc4)c3=O)c2n1,–,–,–,–,28 mm,21 mm,24 mm,25 mm
Cc1c(NC(=O)c2sc(=S)n(-c3ccccc3)c2N)c(=O)n(-c2ccccc2)n1C,–,–,–,–,12 mm,12 mm,13 mm,13 mm
